ChEMBL document CHEMBL1124862 (J Med Chem, 1990)

How the values were obtained:
[1] = molecular target: T1, 5-hydroxytryptamine receptor 1A (Rattus norvegicus, UniProt P19327); assay: Displacement of [3H]8-OH-DPAT from rat cortex 5-hydroxytryptamine 1A receptor
T1 sequence (P19327 whole entry): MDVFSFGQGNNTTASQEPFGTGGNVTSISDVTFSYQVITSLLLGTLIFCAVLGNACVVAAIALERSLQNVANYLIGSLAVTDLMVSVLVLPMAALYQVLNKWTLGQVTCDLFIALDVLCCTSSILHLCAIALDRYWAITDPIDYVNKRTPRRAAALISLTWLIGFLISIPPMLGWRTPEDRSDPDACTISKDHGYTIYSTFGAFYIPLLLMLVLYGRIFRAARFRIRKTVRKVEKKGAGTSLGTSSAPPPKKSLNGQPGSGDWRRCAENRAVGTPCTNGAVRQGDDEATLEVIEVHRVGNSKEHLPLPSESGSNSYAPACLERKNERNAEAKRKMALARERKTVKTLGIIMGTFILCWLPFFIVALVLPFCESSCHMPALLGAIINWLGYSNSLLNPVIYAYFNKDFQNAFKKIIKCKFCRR

[2] = molecular target: T2, 5-hydroxytryptamine receptor 1B (Rattus norvegicus, UniProt P28564); assay: Inhibitory activity against 5-hydroxytryptamine 1B receptor of rat cortex using [3H]5-HT
Summary of the method: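 Competition binding in rat cortex membranes, using the radioligand named in each line at a concentration of approximately its K_D.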

[3] = molecular target: Serotonin 2 (5-HT2) receptor (Rattus norvegicus, UniProt P30994+P08909+P14842); assay: Compound was evaluated for its inhibitory activity against 5-hydroxytryptamine 2 receptor of rat anterior cortex using [3H]ketanserin as the radioligand
[4] = molecular target: T2, 5-hydroxytryptamine receptor 1B; assay: Inhibitory activity against 5-hydroxytryptamine 1B receptor of rat cortex using [3H]5-HT as the radioligand.
5-HT1A receptor = 5-HT1A receptor (Cavia porcellus, UniProt A0A286Y074); assay: Inhibition of Forskolin-stimulated adenylate cyclase activity against 5-hydroxytryptamine 1A receptor of guinea pig hippocampus; assay type: functional, tissue-based
Summary of the method: (§1)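 Washed membranes came from guinea pig hippocampus, rat substantia nigra or guinea pig substantia nigra. They were incubated at 30 °C with [α-³²P]ATP, 3 μM forskolin and varying agonist concentrations. The reaction was stopped with 3% SDS. [³²P]cAMP was isolated by two-column chromatography and counted by scintillation, in pmol/mg protein/min. Points were run in triplicate, and EC50 came from at least three experiments.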

Rattus norvegicus = organism: Rattus norvegicus; assay: Effect of direct injection into the PVN (paraventricular medial hypothalamus) of rats on feeding behavior and the inhibition of food intake; assay type: functional
Summary of the method: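 Seven days later they were food-deprived for 24 h with water available. Each rat received a PVN infusion at 1 μL/min of test agent (16 μg) or 5-HT (32 μg) in 0.9% NaCl, or vehicle. Food eaten over 30 min was weighed. Groups were compared by two-tailed t test, and rats with misplaced cannulae were excluded after histology.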

[5] = molecular target: T2, 5-hydroxytryptamine receptor 1B; assay: Inhibition of Forskolin-stimulated adenylate cyclase activity against 5-hydroxytryptamine 1B receptor of rat substantia nigra; assay type: functional; summary of the method: as §1
[6] = molecular target: 5-hydroxytryptamine receptor 1D (Cavia porcellus, UniProt Q60484); assay: Inhibition of Forskolin-stimulated adenylate cyclase activity against 5-hydroxytryptamine 1D receptor of guinea pig substantia nigra
Summary of the method: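 Washed membranes from freshly dissected guinea pig substantia nigra, incubated at 30 °C with [α-³²P]ATP plus 3 μM forskolin and varying agonist concentrations. Reaction stopped with 3% SDS. [³²P]cAMP separated from [³²P]ATP on two columns and counted by liquid scintillation, as pmol/mg protein/min. EC50 from at least three experiments, each in triplicate.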

T2 sequence (P28564 whole entry): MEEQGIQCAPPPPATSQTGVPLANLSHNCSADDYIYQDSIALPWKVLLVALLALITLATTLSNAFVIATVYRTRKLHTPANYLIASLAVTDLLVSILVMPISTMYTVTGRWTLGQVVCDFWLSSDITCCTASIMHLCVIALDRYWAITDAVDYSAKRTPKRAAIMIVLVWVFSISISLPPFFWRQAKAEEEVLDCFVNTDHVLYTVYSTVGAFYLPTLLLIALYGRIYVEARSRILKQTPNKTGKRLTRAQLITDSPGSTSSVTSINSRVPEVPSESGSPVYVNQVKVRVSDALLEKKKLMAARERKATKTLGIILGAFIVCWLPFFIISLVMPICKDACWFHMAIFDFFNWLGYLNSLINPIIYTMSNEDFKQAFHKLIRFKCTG
Chain of 5-hydroxytryptamine receptor 1D (Q60484 whole entry): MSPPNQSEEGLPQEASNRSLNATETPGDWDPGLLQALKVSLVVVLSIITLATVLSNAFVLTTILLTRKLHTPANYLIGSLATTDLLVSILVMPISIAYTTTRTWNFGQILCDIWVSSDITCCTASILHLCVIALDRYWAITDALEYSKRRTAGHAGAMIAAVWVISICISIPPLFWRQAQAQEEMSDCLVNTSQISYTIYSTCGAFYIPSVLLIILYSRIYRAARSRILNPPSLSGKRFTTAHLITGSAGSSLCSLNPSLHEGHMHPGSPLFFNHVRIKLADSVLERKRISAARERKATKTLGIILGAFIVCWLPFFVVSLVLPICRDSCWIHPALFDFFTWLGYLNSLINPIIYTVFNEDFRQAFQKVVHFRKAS

Row | Compound | IC50 [1] | IC50 [2] | IC50 [3] | also measured
1 | Oc1ccc2[nH]cc(C3=CCNCC3)c2c1 | 30 nM | 1.2 nM | – | –
2 | N#Cc1ccc2[nH]cc(C3=CCNCC3)c2c1 | 32 nM | 0.8 nM | – | –
3 | Fc1ccc2[nH]cc(C3=CCNCC3)c2c1 | 65 nM | 1.9 nM | – | –
4 | CN1CCN(c2nc3cc(C(F)(F)F)ccc3n3cccc23)CC1 | 19 nM | 150 nM | 6800 nM | –
5 | FC(F)(F)c1cccc(N2CCNCC2)c1 | 290 nM | 27 nM | 570 nM | –
6 | Brc1ccc2[nH]cc(C3=CCNCC3)c2c1 | 13 nM | 3.2 nM | – | –
7 | C1=C(c2c[nH]c3ccccc23)CCNC1 | 140 nM | – | – | IC50 [4]: 3.7 nM
8 | FC(F)(F)c1ccc2c(c1)nc(N1CCNCC1)c1cccn12 | 37 nM | 21 nM | > 10000 nM | –
9 | Clc1ccc2[nH]cc(C3=CCNCC3)c2c1 | 26 nM | 3.3 nM | – | –
10 | O=[N+]([O-])c1ccc2[nH]cc(C3=CCNCC3)c2c1 | 36 nM | 3.5 nM | – | –
11 | Oc1ccc2[nH]cc(C3=CCNCC3)c2n1 | 3000 nM | 15 nM | > 10000 nM | EC50 (5-HT1A receptor): > 10000 nM; g/30min (Rattus norvegicus): 0.12; EC50 [5]: 56 nM
12 | COc1ccc2[nH]cc(C3=CCNCC3)c2c1 [RU-24969] | – | 2 nM | – | –
13 | NCCc1c[nH]c2ccc(O)cc12 [SEROTONIN] | – | – | – | EC50 [6]: 16 nM; g/30min (Rattus norvegicus): 1.15
